Laboratory results published in ChEMBL document CHEMBL4145598, “Discovery and Development of 8-Substituted Cycloberberine Derivatives as Novel Antibacterial Agents against MRSA” (ACS Med Chem Lett, 2018).
The source made the active and inactive calls. The rule behind the calls is not given here.

Columns and labels:
Staphylococcus aureus [1] = assay: Antimicrobial activity against methicillin-sensitive Staphylococcus aureus ATCC 29213 after 18 hrs by agar dilution assay; assay type: functional; conditions: ATCC 29213, 18 h
Staphylococcus aureus [2] = assay: Antimicrobial activity against methicillin-sensitive Staphylococcus aureus isolate 15 after 18 hrs by agar dilution assay; assay type: functional; conditions: isolate 15, 18 h
Staphylococcus aureus [3] = assay: Antimicrobial activity against methicillin-sensitive Staphylococcus aureus isolate 13-17 after 18 hrs by agar dilution assay; assay type: functional; conditions: isolate 13-17, 18 h
Staphylococcus aureus [4] = assay: Antimicrobial activity against methicillin-sensitive Staphylococcus aureus isolate 13-19 after 18 hrs by agar dilution assay; assay type: functional; conditions: isolate 13-19, 18 h
Staphylococcus aureus [5] = assay: Antimicrobial activity against methicillin-sensitive Staphylococcus aureus isolate 13-20 after 18 hrs by agar dilution assay; assay type: functional; conditions: isolate 13-20, 18 h
Staphylococcus aureus [6] = assay: Antimicrobial activity against methicillin-sensitive Staphylococcus aureus isolate 13-21 after 18 hrs by agar dilution assay; assay type: functional; conditions: isolate 13-21, 18 h
[7] = test system: Staphylococcus epidermidis; assay: Antimicrobial activity against methicillin-sensitive Staphylococcus epidermidis ATCC 12228 after 18 hrs by agar dilution assay; assay type: functional; conditions: ATCC 12228, 18 h
[8] = test system: Staphylococcus epidermidis; assay: Antimicrobial activity against methicillin-sensitive Staphylococcus epidermidis isolate 13-1 after 18 hrs by agar dilution assay; assay type: functional; conditions: isolate 13-1, 18 h
[9] = test system: Staphylococcus saprophyticus; assay: Antimicrobial activity against Staphylococcus saprophyticus ATCC 15305 after 18 hrs by agar dilution assay; assay type: functional; conditions: ATCC 15305, 18 h
Staphylococcus hominis = assay: Antimicrobial activity against Staphylococcus hominis ATCC 35982 after 18 hrs by agar dilution assay; assay type: functional; conditions: ATCC 35982, 18 h
Staphylococcus aureus [10] = assay: Antimicrobial activity against methicillin-resistant Staphylococcus aureus ATCC 33591 after 18 hrs by agar dilution assay; assay type: functional; conditions: ATCC 33591, 18 h
Method in brief: (§1)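 Drug-resistant S. aureus (MRSA/VISA) panel. It includes ATCC reference strains and clinical isolates from patients in Chinese hospitals. MIC was determined by standard methods and reported in μg/mL, with levofloxacin as the reference drug.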

Staphylococcus aureus [11] = assay: Antimicrobial activity against methicillin-resistant Staphylococcus aureus isolate 13-18 after 18 hrs by agar dilution assay; assay type: functional; conditions: isolate 13-18, 18 h; method in brief: as §1
Staphylococcus aureus [12] = assay: Antimicrobial activity against methicillin-resistant Staphylococcus aureus isolate 13-23 after 18 hrs by agar dilution assay; assay type: functional; conditions: isolate 13-23, 18 h; method in brief: as §1
Staphylococcus aureus [13] = assay: Antimicrobial activity against methicillin-resistant Staphylococcus aureus isolate 12-3 after 18 hrs by agar dilution assay; assay type: functional; conditions: isolate 12-3, 18 h; method in brief: as §1
Staphylococcus aureus [14] = assay: Antimicrobial activity against methicillin-resistant Staphylococcus aureus isolate 12-8 after 18 hrs by agar dilution assay; assay type: functional; conditions: isolate 12-8, 18 h; method in brief: as §1
Staphylococcus aureus [15] = assay: Antimicrobial activity against methicillin-resistant Staphylococcus aureus isolate 12-13 after 18 hrs by agar dilution assay; assay type: functional; conditions: isolate 12-13, 18 h; method in brief: as §1
Staphylococcus aureus [16] = assay: Antimicrobial activity against methicillin-resistant Staphylococcus aureus isolate 12-16 after 18 hrs by agar dilution assay; assay type: functional; conditions: isolate 12-16, 18 h; method in brief: as §1
Staphylococcus aureus [17] = assay: Antimicrobial activity against methicillin-resistant Staphylococcus aureus ATCC-BAA-1708 after 18 hrs by agar dilution assay; assay type: functional; conditions: ATCC-BAA-1708, 18 h; method in brief: as §1
Staphylococcus aureus [18] = assay: Antimicrobial activity against vancomycin-intermediate Staphylococcus aureus ATCC 700698 after 18 hrs by agar dilution assay; assay type: functional; conditions: ATCC 700698, 18 h
Method in brief: (§2)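 MICs in μg/mL against drug-resistant S. aureus (MRSA/VISA) by standard methods, with levofloxacin as the reference drug. ATCC strains were used.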

Staphylococcus aureus [19] = assay: Antimicrobial activity against vancomycin-intermediate Staphylococcus aureus ATCC 700699 after 18 hrs by agar dilution assay; assay type: functional; conditions: ATCC 700699, 18 h; method in brief: as §2
[20] = Stability in Sprague-Dawley rat blood assessed as parent compound remaining at […] after 420 mins by LC-MS/MS analysis; assay type: ADME, tissue-based; conditions: read-out: Stability
[21] = Cytotoxicity against human A549 cells assessed as decrease in cell viability after 24 hrs by MTT assay; assay type: cell-based
Method in brief: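 A549 cells were treated with compound at a series of concentrations for 24 h, and viability was read by MTT assay. Controls received 0.4% (v/v) DMSO. CC50 is given in μg/mL.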

DNA = assay: Binding affinity to Escherichia coli DH5-alpha supercoiled pET-32a DNA assessed as conversion of closed circular form to open circular form of DNA at 61.5 to 492 ug/ml after 4 hrs by agarose gel electrophoresis; assay type: nucleic-acid assay
Method in brief: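 Supercoiled pET-32a plasmid DNA was incubated with compound at increasing concentrations for 4 h at 37 °C under physiological conditions. DNA forms were resolved by agarose gel electrophoresis.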

Structure (SMILES)	MIC (Staphylococcus aureus [1]) [µg/mL]	MIC (Staphylococcus aureus [2]) [µg/mL]	MIC (Staphylococcus aureus [3]) [µg/mL]	MIC (Staphylococcus aureus [4]) [µg/mL]	MIC (Staphylococcus aureus [5]) [µg/mL]	MIC (Staphylococcus aureus [6]) [µg/mL]	MIC [7] [µg/mL]	MIC [8] [µg/mL]	MIC [9] [µg/mL]	MIC (Staphylococcus hominis) [µg/mL]	MIC (Staphylococcus aureus [10]) [µg/mL]	MIC (Staphylococcus aureus [11]) [µg/mL]	MIC (Staphylococcus aureus [12]) [µg/mL]	MIC (Staphylococcus aureus [13]) [µg/mL]	MIC (Staphylococcus aureus [14]) [µg/mL]	MIC (Staphylococcus aureus [15]) [µg/mL]	MIC (Staphylococcus aureus [16]) [µg/mL]	MIC (Staphylococcus aureus [17]) [µg/mL]	MIC (Staphylococcus aureus [18]) [µg/mL]	MIC (Staphylococcus aureus [19]) [µg/mL]	further results
COc1ccc2c(c[n+]3c4c2ccc2c5c(cc(c24)CC3)OCO5)c1NC(=O)c1csnn1.[Cl-]	2	4	2	2	2	2	4	2	4	2	2	2	2	2	2	4	2	2	16	8	remaining at 7 h [20]: 57.2%; CC50 at 24 h [21]: 16.1 µg/mL; Activity (DNA): Active
COc1ccc2c(c[n+]3c4c2ccc2c5c(cc(c24)CC3)OCO5)c1OCC(=O)c1cccc(OC(F)(F)F)c1.[Br-]	32	16	16	16	16	16	16	32	16	32	16	16	16	16	8	32	16	64	> 64	> 64	–
COc1ccc2c(c[n+]3c4c2ccc2c5c(cc(c24)CC3)OCO5)c1OCC(=O)c1ccc(C)cc1.[Br-]	4	8	4	4	8	4	2	8	4	4	4	4	4	4	8	4	4	8	> 64	> 64	–
COc1ccc2c(c[n+]3c4c2ccc2c5c(cc(c24)CC3)OCO5)c1OC(C)=O.[Cl-]	1	2	1	8	2	4	1	2	4	2	4	1	2	4	8	4	2	8	16	32	CC50 at 24 h [21]: > 33.6 µg/mL
COc1ccc2c(c[n+]3c4c2ccc2c5c(cc(c24)CC3)OCO5)c1OCC(=O)C12CC3CC(CC(C3)C1)C2.[Br-]	4	2	2	4	4	2	2	2	2	2	2	4	2	4	4	4	2	4	8	8	remaining at 7 h [20]: 58%; CC50 at 24 h [21]: 2 µg/mL
